One block for each compound: values may come before it.
Key:
activated α4β1 integrin = activated α4β1 integrin (Homo sapiens, UniProt P05556+P13612); assay type: cell-based; settings: for potency (in words): SAR summary, Molt-4 cell adhesion
[1] = test system: Molt-4 (T-cell lymphoma) or Raji tumors (B-cell lymphoma); assay type: in vivo, nude mice
How it was run: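 Athymic Nu/Nu mice, 4–6 weeks old, bore sc Molt-4 or Raji (1 × 10^7 cells, right upper back) and A549 (1 × 10^6 cells, left upper back), studied at 10–15 mm. Under pentobarbital ip anesthesia, Cy5.5-conjugated test compound given iv by tail vein; serial NIRF imaging 5 min–120 h (10 nmol), 30 s exposures. Ex vivo organs and tumors at 24 h (0.25 or 1 nmol); ROI mean intensity minus heart background.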

Solubility = assay type: physicochemical; settings: preliminary evidence
[2] = iv tail vein, nude mice with Molt-4 or Raji and A549 xenografts, NIRF imaging

Chain of activated α4β1 integrin (P13612 34-1032): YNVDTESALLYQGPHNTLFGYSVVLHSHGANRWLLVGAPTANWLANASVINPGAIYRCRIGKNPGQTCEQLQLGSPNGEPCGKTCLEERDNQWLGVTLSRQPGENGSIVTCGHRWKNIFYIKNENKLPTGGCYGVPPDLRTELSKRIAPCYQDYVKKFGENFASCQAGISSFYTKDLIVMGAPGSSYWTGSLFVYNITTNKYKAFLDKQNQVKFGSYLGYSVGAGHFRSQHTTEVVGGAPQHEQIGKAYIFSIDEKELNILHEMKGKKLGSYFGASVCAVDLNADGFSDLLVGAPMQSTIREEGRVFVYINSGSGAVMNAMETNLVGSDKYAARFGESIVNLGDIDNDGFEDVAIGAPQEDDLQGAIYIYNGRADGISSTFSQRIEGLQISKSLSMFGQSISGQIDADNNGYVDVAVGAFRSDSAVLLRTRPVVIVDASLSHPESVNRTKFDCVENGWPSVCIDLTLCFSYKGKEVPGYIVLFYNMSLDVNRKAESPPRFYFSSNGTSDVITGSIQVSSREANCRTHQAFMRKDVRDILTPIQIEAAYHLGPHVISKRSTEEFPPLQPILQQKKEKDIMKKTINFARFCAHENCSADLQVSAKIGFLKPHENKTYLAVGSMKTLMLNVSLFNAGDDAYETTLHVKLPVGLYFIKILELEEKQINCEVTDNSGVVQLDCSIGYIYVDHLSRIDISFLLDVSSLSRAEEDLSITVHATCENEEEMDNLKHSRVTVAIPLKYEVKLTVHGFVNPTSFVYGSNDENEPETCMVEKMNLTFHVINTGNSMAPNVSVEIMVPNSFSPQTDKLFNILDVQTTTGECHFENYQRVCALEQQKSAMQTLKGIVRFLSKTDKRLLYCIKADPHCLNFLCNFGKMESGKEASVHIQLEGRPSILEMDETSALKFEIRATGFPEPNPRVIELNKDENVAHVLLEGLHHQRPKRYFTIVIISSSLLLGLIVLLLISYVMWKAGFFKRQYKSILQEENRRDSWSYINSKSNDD
Chain of activated α4β1 integrin (P05556 21-798): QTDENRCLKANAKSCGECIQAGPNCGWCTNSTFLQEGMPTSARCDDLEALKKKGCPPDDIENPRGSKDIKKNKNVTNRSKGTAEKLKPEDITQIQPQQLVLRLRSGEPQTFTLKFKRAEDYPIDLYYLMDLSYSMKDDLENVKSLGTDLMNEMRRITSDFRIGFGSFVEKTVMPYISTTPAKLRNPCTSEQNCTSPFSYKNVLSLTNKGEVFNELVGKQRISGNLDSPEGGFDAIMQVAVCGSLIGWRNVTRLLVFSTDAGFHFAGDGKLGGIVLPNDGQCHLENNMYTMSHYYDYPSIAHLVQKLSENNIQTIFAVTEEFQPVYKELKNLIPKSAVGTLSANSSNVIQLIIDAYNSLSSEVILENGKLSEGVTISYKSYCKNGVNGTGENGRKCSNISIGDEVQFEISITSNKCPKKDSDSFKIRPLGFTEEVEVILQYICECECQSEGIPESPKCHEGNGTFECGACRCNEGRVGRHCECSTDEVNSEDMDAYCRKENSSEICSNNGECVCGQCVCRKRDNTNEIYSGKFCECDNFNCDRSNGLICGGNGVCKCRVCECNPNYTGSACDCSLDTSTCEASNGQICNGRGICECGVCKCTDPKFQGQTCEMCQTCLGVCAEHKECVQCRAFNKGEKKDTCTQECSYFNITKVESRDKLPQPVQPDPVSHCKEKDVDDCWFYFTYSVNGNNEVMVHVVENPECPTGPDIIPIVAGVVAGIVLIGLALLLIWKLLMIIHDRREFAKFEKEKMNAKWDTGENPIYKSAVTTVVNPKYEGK

Compound: 2-(1E,3E,5E)-5-3-(R)-1-(1-(R)-2-(R)-2-[2-(4-(benzo[d]thiazol-2-ylamino)phenyl)\acetamido]-6-(E)-3-(pyridin-3-yl)acrylamido)hexanamido)-5-carboxypentanamido)cyclohexyl)-27-carbamoyl-1,9,13,21,25,33-hexaoxo-5,17-dioxa-2,8,14,20,26,32-hexa-azaheptatriacontan-37-yl)-1,1-dimethyl-6,8-disulfonato-1H-benzo[e]indol-2(3H)-ylid-ene)penta-1,3-dienyl)-3-ethyl-1,1-di-methyl-1H-benzo[e]indolium-6,8-disulfonate [Compound 6-Cy5.5]
- organ signal (in words) ([1]; ex vivo NIRF of organs): low liver, muscle, lung, and spleen signal
- kidney:tumor ratio (in words) ([1]; ex vivo NIRF, preliminary, compared with 1-Cy5.5): improvement in the kidney:tumor ratio
- tumor uptake first observed post injection [1, 2]: 5 min
- tumor uptake persisted post injection [1, 2]: up to 120 h
- solubility (in words) (Solubility): improved solubility

Compound: NC(=O)C1(NC(=O)[C@@H](CCCC(=O)O)NC(=O)[C@@H](CCCCNC(=O)/C=C/c2cccnc2)NC(=O)c2cccc(Nc3nc4cc(Br)ccc4[nH]3)c2)CCCCC1 [Compound 3]
- IC50 (activated α4β1 integrin): 30 nM

Compound: NC(=O)C1(NC(=O)[C@H](CCCC(=O)O)NC(=O)[C@H](CCCCNC(=O)/C=C/c2cccnc2)NC(=O)Cc2ccc(Nc3nc4ccccc4[nH]3)cc2)CCCCC1 [Compound 2, reference compound]
- potency relative to bisaryl urea 1 (fold less potent) (activated α4β1 integrin; compared with 1): 10 fold

Compound: Cc1cccc2oc(Nc3ccc(CC(=O)N[C@H](CCCCNC(=O)/C=C/c4cccnc4)C(=O)N[C@H](CCCC(=O)O)C(=O)NC4(C(N)=O)CCCCC4)cc3)nc12 [Compound 7]
- potency (in words) (activated α4β1 integrin): low nM potency

Compound: NC(=O)C1(NC(=O)[C@@H](CCCC(=O)O)NC(=O)[C@@H](CCCCNC(=O)/C=C/c2cccnc2)NC(=O)Cc2ccc(Nc3nc4ccccc4s3)cc2)CCCCC1 [Compound 6, (R)-5-(R)-[2-{2-[4-(Benzothiazol-2-ylamino)-phenyl]acetylamino}-6-(E)-(3-pyridin-3-yl-acryloylamino)hexanoylamino]-5-(1-carbamoylcyclo-hexylcarbamoyl)pentanoic Acid]
- potency (in words) (activated α4β1 integrin): equipotent to 1

Compound: Cc1ccc2[nH]c(Nc3ccc(C(=O)N[C@H](CCCCNC(=O)/C=C/c4cccnc4)C(=O)N[C@H](CCCC(=O)O)C(=O)NC4(C(N)=O)CCCCC4)cc3)nc2c1 [Compound 5]
- IC50 (activated α4β1 integrin): 490 nM
- potency (in words) (activated α4β1 integrin): mid nM potency

Second part, the compound after the results:

- potency (in words) (activated α4β1 integrin): mid nM potency
Compound: NC(=O)C1(NC(=O)[C@@H](CCCC(=O)O)NC(=O)[C@@H](CCCCNC(=O)/C=C/c2cccnc2)NC(=O)c2ccc(Nc3nc4ccccc4s3)cc2)CCCCC1 [Compound 11]

- potency (in words) (activated α4β1 integrin): complete loss of potency
Compound: NC(=O)C1(NC(=O)[C@@H](CCCC(=O)O)NC(=O)[C@@H](CCCCNC(=O)/C=C/c2cccnc2)NC(=O)c2ccc(Nc3nc4ccccc4o3)cc2)CCCCC1 [Compound 10]

- potency (in words) (activated α4β1 integrin): complete loss of potency
Compound: Cc1cccc2oc(Nc3ccc(C(=O)N[C@H](CCCCNC(=O)/C=C/c4cccnc4)C(=O)N[C@H](CCCC(=O)O)C(=O)NC4(C(N)=O)CCCCC4)cc3)nc12 [Compound 9]

Source: article PMC3164867 (Journal of medicinal chemistry, 2009)
